Measurements published in article PMC5837702 (Toxicological Sciences, 2017).
Several values for one entry are separate records, joined by “and”; a condition that tells them apart may be missing. Equal values may be shown once. Entries after “also recorded” stand apart in the source; their conditions may differ.

Tests used:
[1] = test system: Salmonella Typhimurium TA98; experiment: Bacterial reverse mutation test; assay type: cell-based; conditions: for Induction of revertant colonies compared with vehicle control: absence of metabolic activation; for Induction of revertants: presence of S9
[2] = test system: Balb/c 3T3 clone A31-1-1 cells; experiment: BALB/c 3T3 cell transformation assay; assay type: cell-based; conditions: for Induction of foci / cell transformation: concentrations of up to 50 µM
[3] = test system: mouse fibroblast C3H/M2 cells; conditions: ref Pfau etal., 1999, cited from earlier work; for Malignant transformation: in the presence of rat-liver S9; for Cell transformation: without metabolic activation
[4] = test system: human colon epithelial cells (HCEC); experiment: Cytotoxicity, CellTiter-Glo luminescent cell viability assay; assay type: cell-based; conditions: for LOAEL / NOAEL / BMD5 / BMD10 / BMDU5 / BMDL10 / BMDL5 / BMDU10 / IC50: 24 h; for BMD5: 5% benchmark dose; for BMD10: 10% benchmark dose; for BMDU5: highest benchmark dose upper bound, Hill models; for BMDU5 / BMDL5: 5% response; for BMDL10: lower bound; for BMDL10 / BMDU10: 10% response; for BMDL5: lowest benchmark dose lower bound, exponential models; for BMDU10: upper bound; for IC10 (95% CI): mean of 3 experiments; for IC50: Homo sapiens, read-out: IC50 (95% CI)
L. rossiae DSM 15184 = experiment: Microbial MelQx transformation in mYCFA with glycerol; assay type: in vitro ADME, Lactobacillus rossiae; conditions: 100 µM MelQx, anaerobic, 37 °C, 3 days
L. reuteri ATCC 55730 = experiment: as above; assay type: in vitro ADME, Lactobacillus reuteri; conditions: 100 µM MelQx, anaerobic, 37 °C, 3 days
[5] = test system: complex human gut microbiota; experiment: MelQx transformation by complex human colon microbiota; assay type: in vitro ADME; conditions: absence of glycerol, 100 μM MelQx, 37 °C, 72 h
Procedure, shortened: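 Faecal microbiota from a healthy person were immobilised in gellan-xanthan gel beads under strict anaerobiosis and inoculated (30% v/v) into a proximal-colon reactor (37 °C, pH 5.7). It was linked to a distal-colon reactor (37 °C, pH 6.8). PC and DC effluents seeded triplicate mYCFA batch fermentations. Supernatants were alkalinised with Na2CO3, extracted thrice with ethyl acetate, concentrated and analysed by LC-ESI-MS2.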

bacteria [6] = conditions: cited from earlier work; for Mutagenic activity: 1 µg/plate, similar experimental conditions, ref Vanhaecke etal., 2008b
[7] = Stability of MelQx-M1 under Ames assay conditions; assay type: in vitro ADME; conditions: 10% rat liver S9, 1 µM, 30 min, 37 °C
[8] = test system: human colon epithelial cells from a different origin; conditions: in presence of sulfotransferases; ref Herbst etal. (2006); cited from earlier work
bacteria [9] = experiment: Ames test; assay type: cell-based; conditions: 1 µg/plate, expectation of the authors
BALB/c 3T3 cells = conditions: non-cytotoxic concentrations; ref Nicken etal., 2015; cited from earlier work
rat intestinal tissues = conditions: ref Nicken etal., 2015; cited from earlier work
[10] = −S9, dose 5 µg/plate, positive control
[11] = +S9, dose 0.08 µM (0.01 µg/plate)
[12] = +S9, dose 0.2 µM (0.23 µM in text; 0.03 µg/plate MelQx, 0.04 MelQx-M1)
[13] = +S9, dose 0.8 µM (0.11 µg/plate MelQx, 0.13 MelQx-M1)
[14] = +S9, dose 2.3 µM (0.32 µg/plate MelQx, 0.40 MelQx-M1)
[15] = +S9, dose 7.7 µM (1.1 µg/plate MelQx, 1.3 MelQx-M1)
[16] = −S9, dose 0.08 µM (0.01 µg/plate)
[17] = −S9, dose 0.2 µM (0.03 µg/plate MelQx, 0.04 MelQx-M1)
[18] = −S9, dose 0.8 µM (0.11 µg/plate MelQx, 0.13 MelQx-M1)
[19] = −S9, dose 2.3 µM (0.32 µg/plate MelQx, 0.40 MelQx-M1)
[20] = −S9, dose 7.7 µM (1.1 µg/plate MelQx, 1.3 MelQx-M1)
[21] = 0.1 µM, 72 h exposure, n = 9–10
[22] = 0.5 µM, 72 h exposure, n = 9–10

SMILES: O=[N+]([O-])c1ccc2c(c1)Cc1ccccc1-2 [2-nitrofluorene, 2-Nitrofluorene]
- Mutagenic activity [1, 10]: 616 ± 18 revertants/plate

SMILES: Cc1ccc2cc3c(ccc4ccccc43)c3c2c1CC3 [3-methylcholanthrene]
- Number of foci per plate ([2]; 15 µM, positive control): Medium (control), 0.1% DMSO, 15 µM 3-methylcholanthrene (MCA, positive control) induced 0.2 ± 0.4, 0 ± 0, and 14.1 ± 4.5 foci per plate, respectively. NT, not tested in this study. Data are displayed as mean ± SD (n = 9–10).

SMILES: Nc1ccc([N+](=O)[O-])cc1N [4-NPD, 4-nitro-o-phenylenediamine]
- Mutagenic activity [1, 10]: 695 ± 5 revertants/plate

SMILES: Cn1c(N)nc2c3cccnc3ccc21 [IQ, 2-amino-3-methylimidazo[4,5-f]quinoline]
- Malignant transformation [3]: all induced malignant transformation
- Cell transformation [3]: none of the HCAs induced cell transformation

SMILES: Cc1cnc2ccc3c(nc(N)n3C)c2n1 [MelQx, 2-Amino-3,8-dimethylimidazo[4,5-f]quinoxaline]
- LOAEL [4]: 50 µM
- NOAEL [4]: 10 µM
- BMD5 [4]: 26.5 µM
- BMD10 [4]: 55.2 µM
- BMDU5 [4]: 55.8 µM
- BMDL10 [4]: 8.8 µM
- BMDL5 [4]: 4.1 µM
- BMDU10 [4]: 87.6 µM
- Concentrations that reduced cell viability ([4]; 24 h exposure): ≥ 50 µM
- IC10 (95% CI) ([4]; 24 h exposure): 52 (31–87) µM
- IC50 [4]: 272 µM
- Mutagenic activity [1, 11]: 352 ± 4 revertants/plate
- Mutagenic activity [1, 12]: 980 ± 20 revertants/plate
- Mutagenic activity [1, 13]: 1264 ± 38 revertants/plate
- Mutagenic activity [1, 14]: 1449 ± 132 revertants/plate
- Mutagenic activity [1, 15]: >1500 revertants/plate
- Mutagenic activity ([1]; +S9, dose 23–769 µM (3.2–107 µg/plate)): >1500 revertants/plate
- Induction of revertant colonies compared with vehicle control [1]: did not induce a significantly higher number of revertant colonies
- Induction of revertants [1]: induced a significant and concentration-dependent increase of the number of revertants
- Mutagenic activity [1, 16]: 23 ± 1 revertants/plate
- Mutagenic activity [1, 17]: 21 ± 2 revertants/plate
- Mutagenic activity [1, 18]: 20 ± 1 revertants/plate
- Mutagenic activity [1, 19]: 21 ± 1 revertants/plate
- Mutagenic activity [1, 20]: 20 ± 1 revertants/plate
- Mutagenic activity ([1]; −S9, dose 23–769 µM (3.2–107 µg/plate)): 21–22 revertants/plate
- Number of foci per plate [2, 21]: 0.1 ± 0.3
- Number of foci per plate [2, 22]: 0.5 ± 0.7
- Number of foci per plate ([2]; 5 µM, 72 h exposure, n = 9–10): 0.1 ± 0.3
- Number of foci per plate ([2]; 10 µM, 72 h exposure, n = 9–10): 0.6 ± 0.7
- Number of foci per plate ([2]; 50 µM, 72 h exposure, n = 9–10): 0.6 ± 1.2
- Induction of foci / cell transformation [2]: neither MelQx nor MelQx-M1 induced a significant amount of foci; also recorded: no detectable cell transformation
- Transformation efficiency on the basis of peak area (LC-ESI-MS2) (L. rossiae DSM 15184): 72% ± 1.5%
- Transformation efficiency on the basis of peak area (LC-ESI-MS2) (L. reuteri ATCC 55730): 87% ± 0.9%
- Transformation of MelQx to MelQx-M1 [5]: no transformation
- Mutagenicity relative to PhIP (bacteria [6]; Ames test, ref Pfau etal., 1999): about 10 times
- Malignant transformation [3]: all induced malignant transformation
- Cell transformation [3]: none of the HCAs induced cell transformation

SMILES: Cc1cnc2ccc3c(c2n1)N1CCC(O)N=C1N3C (stereo not drawn) [MelQx-M1, 9-hydroxyl-2,7-dimethyl-7,9,10,11-tetrahydropyrimido[2′,1′:2,3]imidazo[4,5-f]quinoxaline]
- LOAEL [4]: 350 µM
- NOAEL [4]: 200 µM
- BMD5 [4]: 262.2 µM
- BMD10 [4]: 334.6 µM
- BMDU5 [4]: 334 µM and 333.7 µM
- BMDL10 [4]: 272.8 µM
- BMDL5 [4]: 204 µM and 204.1 µM
- BMDU10 [4]: 366.1 µM
- IC10 (95% CI) ([4]; 24 h exposure): 316 (285–351) µM
- IC50 [4]: 617 µM
- Mutagenic activity [1, 11]: 44 ± 1 revertants/plate
- Mutagenic activity [1, 12]: 66 ± 5 revertants/plate
- Mutagenic activity [1, 13]: 182 ± 13 revertants/plate
- Mutagenic activity [1, 14]: 358 ± 4 revertants/plate
- Mutagenic activity [1, 15]: 770 ± 7 revertants/plate
- Mutagenic activity ([1]; +S9, dose 23 µM (4.0 µg/plate)): 1000 ± 20 revertants/plate
- Mutagenic activity ([1]; +S9, dose 77–769 µM (14–135 µg/plate)): >1500 revertants/plate
- Induction of revertant colonies compared with vehicle control [1]: did not induce a significantly higher number of revertant colonies
- Mutagenic activity relative to MelQx in terms of revertants/plate ([1]; after microbial transformation of MelQx to MelQx-M1): 3%–26%
- Induction of revertants [1]: induced a significant and concentration-dependent increase of the number of revertants
- Mutagenic activity [1, 16]: 21 ± 1 revertants/plate
- Mutagenic activity [1, 17]: 21 ± 1 revertants/plate
- Mutagenic activity [1, 18]: 21 ± 1 revertants/plate
- Mutagenic activity [1, 19]: 22 ± 2 revertants/plate
- Mutagenic activity [1, 20]: 31 ± 2 revertants/plate
- Mutagenic activity ([1]; −S9, dose 23 µM (4.0 µg/plate)): 32 ± 3 revertants/plate
- Mutagenic activity ([1]; −S9, dose 77–769 µM (14–135 µg/plate)): 41–54 revertants/plate
- Number of foci per plate [2, 21]: 1.1 ± 1.2
- Number of foci per plate [2, 22]: 0.1 ± 0.3
- Number of foci per plate ([2]; 1 µM, 72 h exposure, n = 9–10): 0.5 ± 0.7
- Number of foci per plate ([2]; 2 µM, 72 h exposure, n = 9–10): 0.1 ± 0.3
- Number of foci per plate ([2]; 3 µM, 72 h exposure, n = 9–10): 0.1 ± 0.3
- Number of foci per plate ([2]; 4 µM, 72 h exposure, n = 9–10): 0.2 ± 0.4
- Number of foci per plate ([2]; 5 µM, 72 h exposure, n = 9–10): 0 ± 0
- Number of foci per plate ([2]; 6 µM, 72 h exposure, n = 9–10): 0.6 ± 0.8
- Number of foci per plate ([2]; 7 µM, 72 h exposure, n = 9–10): 0.7 ± 1.5
- Number of foci per plate ([2]; 10 µM, 72 h exposure, n = 9–10): 1.4 ± 2.2
- Number of foci per plate ([2]; 50 µM, 72 h exposure, n = 9–10): 0 ± 0
- Induction of foci / cell transformation [2]: neither MelQx nor MelQx-M1 induced a significant amount of foci; also recorded: no detectable cell transformation
- Stability in the presence of S9 [7]: generation of small amounts of MelQx as a decomposition product

SMILES: Cn1c(NO)nc2ncc(-c3ccccc3)cc21 [N-OH-PhIP, 2-hydroxyamino-1-methyl-6-phenylimidazo[4,5-b]pyridine]
- Malignant transformation [8]: induced malignant transformation

SMILES: Cn1c(N)nc2ncc(-c3ccccc3)cc21 [PhIP, 2-amino-1-methyl-6-phenylimidazo[4,5-b]pyridine]
- Mutagenic activity (bacteria [6]): 1700 revertants/µg
- Malignant transformation [3]: all induced malignant transformation
- Cell transformation [3]: none of the HCAs induced cell transformation

SMILES: C[n+]1c2n(c3ncc(-c4ccccc4)cc31)CCC(O)N2.[Cl-] (stereo not drawn) [PhIP-M1, 7-hydroxy-5-methyl-3-phenyl-6,7,8,9-tetrahydropyrido[3’,2’:4,5]imidazo[1,2-a]pyrimidin-5-ium chloride]
- Expected mutagenic activity (bacteria [9]): 50 revertants/µg
- Mutagenic activity (bacteria [6]): 46 ± 2 revertants/µg
- Malignant transformation of BALB/c 3T3 cells (BALB/c 3T3 cells): did not induce malignant transformation; also recorded: does not induce cell transformation
- Cytotoxicity (rat intestinal tissues): not being cytotoxic
